Source: ChEMBL document CHEMBL1157555, “Synthesis and pharmacological evaluation of novel 1,3,8- and 1,3,7,8-substituted xanthines as adenosine receptor antagonists” (Bioorg Med Chem, 2010)

What was measured:
[1] = target: T1, Adenosine receptor A1 (Homo sapiens, UniProt P30542); assay: Displacement of [3H]DPCPX from human recombinant adenosine A1 receptor expressed in CHO cells by microplate beta scintillation counter; assay type: cell-based
T1 sequence (P30542 whole entry): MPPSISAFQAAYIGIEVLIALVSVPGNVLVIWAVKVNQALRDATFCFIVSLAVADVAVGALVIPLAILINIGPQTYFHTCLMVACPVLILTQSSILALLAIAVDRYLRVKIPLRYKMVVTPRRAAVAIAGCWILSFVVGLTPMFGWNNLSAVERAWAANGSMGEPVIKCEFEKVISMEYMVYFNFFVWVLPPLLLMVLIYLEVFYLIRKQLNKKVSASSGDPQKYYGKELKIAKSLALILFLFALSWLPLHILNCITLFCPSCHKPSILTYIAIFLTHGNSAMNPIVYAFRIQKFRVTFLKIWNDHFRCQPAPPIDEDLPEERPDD
Method in brief: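 Membranes from CHO cells expressing human A1 were labelled with 2 nM [3H]DPCPX. Non-specific binding was defined with (R)-PIA. Incubation ran 60 min at 25 °C, then samples were filtered and counted by beta scintillation. IC50 came from non-linear regression, and Ki from Cheng–Prusoff. Weak or poorly soluble compounds were reported as % inhibition of specific binding at a single concentration. Mean of 3 experiments, each in duplicate.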

[2] = target: Adenosine receptor A2a (Homo sapiens, UniProt P29274); assay: Displacement of [3H]ZM241385 from human recombinant adenosine A2A receptor expressed in human HeLa cells by microplate beta scintillation counter; assay type: cell-based
Method in brief: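 Competition used HeLa cell membranes expressing human A2A with [3H]ZM241385. Non-specific binding was set with NECA. Incubation was 30 min at 25 °C, then filtration and beta scintillation counting. IC50 from non-linear regression was converted to Ki (Cheng–Prusoff). Weak or poorly soluble compounds were reported as % inhibition of specific binding at a single concentration. Three experiments, each in duplicate.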

[3] = target: T2, Adenosine receptor A2b (Homo sapiens, UniProt P29275); assay: Displacement of [3H]DPCPX from human recombinant adenosine A2B receptor expressed in HEK293 cells by microplate beta scintillation counter; assay type: cell-based
T2 sequence (P29275 whole entry): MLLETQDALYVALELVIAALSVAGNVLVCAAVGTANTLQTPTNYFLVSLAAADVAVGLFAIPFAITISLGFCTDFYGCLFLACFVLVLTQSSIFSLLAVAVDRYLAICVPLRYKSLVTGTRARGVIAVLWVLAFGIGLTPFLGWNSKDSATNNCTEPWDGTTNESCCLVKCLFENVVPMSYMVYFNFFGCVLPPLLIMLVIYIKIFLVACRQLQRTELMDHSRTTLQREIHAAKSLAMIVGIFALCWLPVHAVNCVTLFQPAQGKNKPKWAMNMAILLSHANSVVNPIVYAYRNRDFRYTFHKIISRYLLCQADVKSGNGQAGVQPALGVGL
Method in brief: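 Membranes from HEK-293 cells expressing human A2B were labelled with 35 nM [3H]DPCPX. Incubation ran 30 min at 25 °C, followed by filtration and beta scintillation counting. IC50 was fitted by non-linear regression and converted to Ki by Cheng–Prusoff. Weak or poorly soluble compounds were given as % inhibition of specific binding at a single concentration. n = 3, each in duplicate.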

[4] = target: T3, Adenosine receptor A3 (Homo sapiens, UniProt P0DMS8); assay: Displacement of [3H]NECA from human recombinant adenosine A3 receptor expressed in human HeLa cells by microplate beta scintillation counter; assay type: cell-based
T3 sequence (P0DMS8 whole entry): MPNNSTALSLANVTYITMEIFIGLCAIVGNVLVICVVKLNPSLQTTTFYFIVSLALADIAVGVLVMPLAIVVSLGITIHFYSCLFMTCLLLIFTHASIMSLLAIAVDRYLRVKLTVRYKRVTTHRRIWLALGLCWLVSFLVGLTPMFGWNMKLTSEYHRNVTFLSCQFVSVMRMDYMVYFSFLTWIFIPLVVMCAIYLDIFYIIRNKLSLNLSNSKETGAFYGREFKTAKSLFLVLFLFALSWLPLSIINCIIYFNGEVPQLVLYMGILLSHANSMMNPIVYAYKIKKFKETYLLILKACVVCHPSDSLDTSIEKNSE
Method in brief: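 HeLa-A3 cell membranes were labelled with 30 nM [3H]NECA. Non-specific binding was defined with (R)-PIA. After 180 min at 25 °C, samples were filtered and counted by beta scintillation. Ki was calculated by Cheng–Prusoff from IC50 obtained by non-linear regression. Weak or poorly soluble compounds were reported as % inhibition of specific binding at a single concentration. Mean of 3 experiments in duplicate.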

[5] = species: Homo sapiens; assay: Selectivity ratio of Ki for human adenosine A2A receptor to Ki for human adenosine A2B receptor
Method in brief: (§1)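 Ratios of Ki values at each human subtype to Ki at human A2B (HEK-293 membranes, [3H]DPCPX). Each Ki was derived by Cheng–Prusoff from IC50 of radioligand competition binding in membranes of transfected cells. Results are the mean of 3 experiments, each in duplicate.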

[6] = species: Homo sapiens; assay: Selectivity ratio of Ki for human adenosine A1 receptor to Ki for human adenosine A2B receptor; method in brief: as §1
[7] = species: Homo sapiens; assay: Selectivity ratio of Ki for human adenosine A3 receptor to Ki for human adenosine A2B receptor; method in brief: as §1

Sequence of Adenosine receptor A2a (P29274 whole entry): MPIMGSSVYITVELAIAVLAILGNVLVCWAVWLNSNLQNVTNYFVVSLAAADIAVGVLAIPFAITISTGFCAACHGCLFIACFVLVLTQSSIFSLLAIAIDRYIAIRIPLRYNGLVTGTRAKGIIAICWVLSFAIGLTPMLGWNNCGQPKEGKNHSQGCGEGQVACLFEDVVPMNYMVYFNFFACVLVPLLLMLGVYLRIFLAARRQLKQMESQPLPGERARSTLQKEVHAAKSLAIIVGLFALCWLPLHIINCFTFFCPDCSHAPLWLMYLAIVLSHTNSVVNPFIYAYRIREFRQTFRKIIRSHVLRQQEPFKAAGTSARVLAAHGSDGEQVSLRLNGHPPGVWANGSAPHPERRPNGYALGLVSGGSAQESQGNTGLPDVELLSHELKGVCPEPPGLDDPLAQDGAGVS

Ki [1]	Ki [2]	Ki [3]	Ki [4]	Ratio Ki [5]	Ratio Ki [6]	Ratio Ki [7]	Compound
676 nM	3980 nM	138 nM	813 nM	28.9	4.9	5.9	CCn1c(=O)c2[nH]c(Cc3cccs3)nc2n(Cc2cccs2)c1=O
93.3 nM	1450 nM	191 nM	117 nM	7.6	0.5	0.6	CCCn1c(=O)c2[nH]c(-c3ccccc3)nc2n(CCSCC)c1=O
